Results on 45 compounds are retold here after ChEMBL document CHEMBL1138262, “Discovery of small molecule CXCR4 antagonists” (J Med Chem, 2007).

Where a SMILES comes first, the peptide text is derived from it. Bridges are numbered along the chain shown (N, C = ends). [ ]: non-standard residue; d: D form. 2Nal = N[C@@H](Cc1ccc2ccccc2c1)C(=O)O; Cit = NC(=O)NCCC[C@H](N)C(=O)O

A word on the EC50: it is the concentration at which the effect is half-maximal. One may read the CC50 as the concentration giving 50% cytotoxicity. As usually defined, the IC50 is the concentration that gives 50% inhibition. High values mean lower potency, low ones higher potency.

Experiment [1] addresses T1, C-X-C chemokine receptor type 4 (Homo sapiens, UniProt P61073). Nature of the experiment: Displacement of biotinylated TN14003 from CXCR4 in MDA-MB-231 cells. Type of experiment: cell-based. Summed up:
(§1)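 MDA-MB-231 cells (2 × 10^4) seeded 2 days before. Exposed to compound at 1, 10, 100 or 1000 nM for 10 min at room temperature, then fixed in ice-cold 4% paraformaldehyde. After rehydration in PBS and avidin/biotin blocking, incubated 45 min at room temperature with 0.05 µg/mL biotinylated TN14003, then streptavidin-rhodamine 30 min. Residual binding assessed by fluorescence microscopy.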

The target in experiment [2] is T1, C-X-C chemokine receptor type 4. Put plainly: Antagonist activity at CXCR4 in human U87 cells assessed as inhibition of SDF1-induced modulation of cAMP production by TR-FRET assay. Type of experiment: functional, cell-based. As to conditions: U-87MG ATCC. In short, it runs like this:
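U87 glioma cells overexpressing CD4 and CXCR4 (U87CD4CXCR4), seeded 2500 cells/well in 2% FBS 48 h before test. Cells pretreated with compound at various concentrations for 15 min at room temperature, then challenged with 150 ng/mL SDF-1. SDF-1-driven cAMP reduction measured by TR-FRET LANCE cAMP kit as Gi function readout.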
(cAMP levels reflect the balance of adenylyl cyclase and phosphodiesterase activity.)

In experiment [3] the test system is MDA-MB-231. Nature of the experiment: Inhibition of SDF1-mediated invasion of human MDA-MB-231 cells. The experiment is classed as functional, cell-based. Summed up: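 Matrigel invasion chamber; MDA-MB-231 cells mixed with compound before seeding in top chamber, 200 ng/mL SDF-1α in bottom chamber as chemoattractant. Incubated 22 h in humidified incubator. Non-invading cells swabbed off the top. Invaded cells on the underside fixed in methanol, stained with H&E and counted to give invasion rate.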

The test system of experiment [4] is MDA-MB-231. Put plainly: Cytotoxicity against MDA-MB-231 cells. The experiment is classed as functional. As to conditions: Homo sapiens.
The nature of experiment [5]: Selectivity index, ratio of IC50 for CXCR4 to CC50 for MDA-MB-231 cells. The experiment is classed as functional, Homo sapiens.
Experiment [6] concerns the target T1, C-X-C chemokine receptor type 4. Nature of the experiment: Inhibition of CXCR4 in MDA-MB-231 cells. Type of experiment: cell-based. Summed up: as §1

T1 sequence (P61073 whole entry): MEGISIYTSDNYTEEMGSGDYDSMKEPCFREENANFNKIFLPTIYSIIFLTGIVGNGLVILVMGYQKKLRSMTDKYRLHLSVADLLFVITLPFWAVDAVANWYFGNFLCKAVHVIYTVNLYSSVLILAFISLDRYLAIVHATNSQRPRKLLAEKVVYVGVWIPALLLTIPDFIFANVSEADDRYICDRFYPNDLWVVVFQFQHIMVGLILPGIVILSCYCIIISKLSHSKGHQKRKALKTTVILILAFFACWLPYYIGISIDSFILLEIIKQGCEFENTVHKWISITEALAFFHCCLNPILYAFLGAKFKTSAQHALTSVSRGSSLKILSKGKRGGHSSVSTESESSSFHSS

For the compound `COc1ccccc1NCc1ccc(CNc2ccccc2OC)cc1`, the EC in experiment [1] came out at 10 nM.

`N=C(N)NCc1ccc(CNC(=N)N)cc1`: in experiment [1], the EC was more than 1000 nM.

`c1ccc(NCc2ccc(CNc3ccccc3)cc2)cc1` had an EC in experiment [1] of 10 nM.

On to `c1ccc(NCc2ccc(CNc3ccccn3)cc2)nc1`, for which the Activity entry in experiment [2] is “Dose-dependent effect”. Also, the EC50 in the experiment with MDA-MB-231 [3] worked out at 5.2 nM; in experiment [1], 1 nM; in experiment [1] (read-out: EC50) it was 0.3 nM.

The compound `Oc1cc(CN2CCOCC2)c(O)cc1CN1CCOCC1` yielded an EC in experiment [1] of more than 1000 nM.

Consider `Cc1cc(CN)c(C)cc1CN`, for which, in experiment [1], the EC is more than 1000 nM.

Take `Cc1c(C)c(CNc2ccccc2)c(C)c(C)c1CNc1ccccc1`: the EC in experiment [1] stood at 10 nM.

With `c1cc(CNC2=NCCN2)ccc1CNC1=NCCN1`, the EC in experiment [1] was more than 1000 nM.

`Cc1c(C)c(CN)c(C)c(C)c1CN` registered an EC in experiment [1] of more than 1000 nM.

`c1ccc(NCCNCc2ccc(CNCCNc3ccccc3)cc2)cc1` registered an EC in experiment [1] of more than 1000 nM.

The compound `NC(=O)c1ccc(C(N)=O)cc1` came in with an EC in experiment [1] of more than 1000 nM.

Turning to `N=C(N)c1ccc(C(=N)N)cc1`, in experiment [1], the EC is more than 1000 nM.

With `C[N+](C)(C)Cc1ccc(C[N+](C)(C)C)cc1`, in experiment [1], the EC was more than 1000 nM.

Compound `c1ccc(NCc2c3ccccc3c(CNc3ccccc3)c3ccccc23)cc1` returned an EC in experiment [1] of 100 nM.

Turning to `CCc1ccc(NCc2ccc(CNc3ccc(CC)cc3)cc2)cc1`, in experiment [1], the EC was determined as 20 nM.

`N=C(N)N/N=C/c1ccc(/C=N/NC(=N)N)cc1`: in experiment [1], the EC is 100 nM.

On to `c1ccc(NCc2ccccc2CNc2ccccc2)cc1`, for which, in experiment [1], the EC is 100 nM.

Compound `Cc1ccc(NCc2ccc(CNc3ccc(C)cc3)cc2)cc1` yielded an EC in experiment [1] of 10 nM.

As to `Fc1ccc(NCc2ccc(CNc3ccc(F)cc3)cc2)cc1`, the EC in experiment [1] came to 1000 nM.

`O=[N+]([O-])c1ccc(NCc2ccc(CNc3ccc([N+](=O)[O-])cc3)cc2)cc1` yielded an EC in experiment [1] of 1000 nM.

In experiment [1], `CC(Nc1ccccc1)c1ccc(C(C)Nc2ccccc2)cc1` (stereo not given) showed an EC of 50 nM.

`CN(Cc1ccc(CN(C)c2ccccc2)cc1)c1ccccc1` showed an EC in experiment [1] of 100 nM.

For `N=C(N)Nc1ccc(NC(=N)N)cc1`, in experiment [1], the EC was more than 1000 nM.

`c1ccc(CNCc2ccc(CNCc3ccccc3)cc2)cc1`: the EC in experiment [1] stood at 80 nM.

For `N=C(N)NCCC[C@H](NC(=O)[C@@H]1CSSC[C@H](NC(=O)[C@H](Cc2ccc3ccccc3c2)NC(=O)[C@H](CCCNC(=N)N)NC(=O)[C@@H](N)CCCNC(=N)N)C(=O)N[C@@H](Cc2ccc(O)cc2)C(=O)N[C@@H](CCCNC(N)=O)C(=O)N[C@@H](CCCCN)C(=O)N[C@H](CCCCN)C(=O)N2CCC[C@H]2C(=O)N[C@@H](Cc2ccc(O)cc2)C(=O)N[C@@H](CCCNC(=N)N)C(=O)N[C@@H](CCCNC(N)=O)C(=O)N1)C(N)=O` (H-RR[2Nal]CY[Cit]K[dK]PYR[Cit]CR-NH2; disulfide 4-13), the 50% cytotoxic concentration (CC50) in the experiment with MDA-MB-231 [4] is 410000 nM. Besides, the Ratio in experiment [5] worked out at 680000. This compound also showed an IC50 in experiment [6] of 0.6 nM.

Take `CN(C)Cc1ccc(CN(C)C)cc1`: in experiment [1], the EC is more than 1000 nM.

The compound `NCc1ccc(CN)cc1` returned an EC in experiment [1] of more than 1000 nM.

In experiment [1], `Cc1cc(CNc2ccccc2)c(C)cc1CNc1ccccc1` had an EC of 200 nM.

Take `c1ccc(NC[C@H]2CC[C@H](CNc3ccccc3)CC2)cc1`: the EC in experiment [1] was more than 1000 nM.

Compound `c1ccc(NCc2cccc(CNc3ccccc3)c2)cc1` displayed an EC in experiment [1] of 10 nM.

Take `COc1cccc(NC(=O)c2ccc(C(=O)Nc3cccc(OC)c3)cc2)c1`: the EC in experiment [1] came to 1000 nM.

In experiment [1], `c1ccc(CNc2ccccc2)cc1` returned an EC of more than 1000 nM.

Take `Fc1cccc(NCc2ccc(CNc3cccc(F)c3)cc2)c1`: the EC in experiment [1] was 100 nM.

In experiment [1], `COc1cccc(NCc2ccc(CNc3cccc(OC)c3)cc2)c1` yielded an EC of 1 nM.

With `N#Cc1ccc(NCc2ccc(CNc3ccc(C#N)cc3)cc2)cc1`, the EC in experiment [1] amounted to 1000 nM.

`FC(F)(F)c1cccc(NCc2ccc(CNc3cccc(C(F)(F)F)c3)cc2)c1` showed an EC in experiment [1] of 1000 nM.

`c1ccc(NCc2ccc(CNc3ccccc3)c3ccccc23)cc1` returned an EC in experiment [1] of 100 nM.

As to `O=[N+]([O-])c1cccc(NCc2ccc(CNc3cccc([N+](=O)[O-])c3)cc2)c1`, the EC in experiment [1] was determined as 1 nM.

`COc1ccc(NCc2ccc(CNc3ccc(OC)cc3)cc2)cc1`: in experiment [1], the EC was determined as 25 nM.

Consider `c1ccc(NCc2cc(CNc3ccccc3)cc(CNc3ccccc3)c2)cc1`, for which the EC in experiment [1] is more than 1000 nM.

`C(=N\NC1=NCCN1)/c1ccc(/C=N/NC2=NCCN2)cc1` registered an EC in experiment [1] of more than 1000 nM.

In experiment [1], `N=C(N)c1ccc(CN)cc1` had an EC of more than 1000 nM.

Compound `CN(C)CCNCc1ccc(CNCCN(C)C)cc1` displayed an EC in experiment [1] of more than 1000 nM.

For `c1ccc(-c2nc(-c3ccc(-c4nc(-c5ccccc5)c(-c5ccccc5)[nH]4)cc3)[nH]c2-c2ccccc2)cc1`, in experiment [1], the EC is more than 1000 nM.

In experiment [1], `Fc1ccccc1NCc1ccc(CNc2ccccc2F)cc1` yielded an EC of 1 nM.
